Results: publication PMC3589724 (Scientific Reports, 2013)
Read-outs that look alike come from different tables or passages of the source.

Experiments:
CaM = conditions: in vivo CaM binding, cited from earlier work
apoCaM = test: ITC binding to apo CaM; conditions: for Association constant Ka: apoCaM, buffer A (20 mM Imidazole pH 8.0, 100 mM NaCl, 2 mM EGTA), 24°C, single-site fitting model
Outline: (§1)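 CaM (His6-tagged, E. coli-expressed; mutants made by inverse PCR) is injected into full-length wild-type or point-mutant Nm/Ng, or into synthetic IQ peptides (Nm 34–57, Ng 27–50). Apo and mutant CaM are in buffer A; Ca2+/CaM is in buffer B. Samples are degassed. VP-ITC or iTC200, 24°C, 10 (or 2) μl injections at 5 (or 2) min intervals. Buffer-titration dilution heats are subtracted, and a single-site fit gives Ka.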

Ca^2+/CaM = test: ITC binding to Ca^2+/CaM; conditions: buffer B (20 mM HEPES pH 8.0, 100 mM NaCl, 10 mM CaCl2), 24°C, single-site fitting model
Outline: as §1

CaMWT = test: ITC binding to wild-type CaM; conditions: point mutants of Nm/Ng
Outline: as §1

[1] = Ser36-phosphorylated; cited from earlier work
[2] = tested on: synaptic transmission, CA1 hippocampal synapses; conditions: cited from earlier work
CaME85A/F142A = test: ITC binding to CaM double mutant E85A/F142A; conditions: buffer A (20 mM Imidazole pH 8.0, 100 mM NaCl, 2 mM EGTA), 24°C
Outline: as §1

| Substance | Ng-CaM binding (CaM) | Association constant Ka (apoCaM) | Association constant Ka (Ca^2+/CaM) | further results |
| --- | --- | --- | --- | --- |
| Arg38Gln (R38Q): Ng point mutant Arg38Gln (literature) | reduce Ng-CaM binding |  |  | Ng-CaM binding (CaM; listed as Arg38Gln): reduce the binding strength |
| Ile33Gln (I33Q): Ng point mutant Ile33Gln (literature) | completely inhibits the binding |  |  |  |
| NgIQ: synthetic wild-type IQ motif peptide of Ng, aa27–50 (NAAAAKIQASFRGHMARKKIKSGE) |  | 2.3 10^6 M^−1 | 0.3 10^6 M^−1 |  |
| NgR38A: full-length Ng point mutant Arg38Ala; GFP-tagged in the electrophysiology experiments |  |  |  | binding to apo CaM (in words) (apoCaM; mutant Ng): does not bind to the apo CaM; binding to CaM (in words) (CaMWT): completely abolish |
| NmIQ: synthetic wild-type IQ motif peptide of Nm, aa34–57 |  | 25 10^6 M^−1 | 1.6 10^6 M^−1 |  |
| Ser36-phosphorylated Ng: Ng phosphorylated at Ser36 by PKC [reference compound] |  |  |  | binding to CaM and phosphatidic acid [1]: unable to bind CaM and phosphatidic acid; synaptic strength ([2]; Ser36-phosphorylated): unable to enhance synaptic strength |
| Ser36Asp (S36D): Ng point mutant Ser36Asp (literature) | reduce Ng-CaM binding |  |  |  |
| neurogranin [NgWT] |  | 23 10^6 M^−1 | 0.96 10^6 M^−1 | affinity to apo CaM relative to Ca^2+/CaM (apoCaM; in words): higher affinity than that to Ca^2+/CaM; synaptic transmission / strength ([2]; overexpression, listed as wild-type Ng): potentiates synaptic transmission; synaptic strength ([2]; through interaction with CaM): enhances synaptic strength |
| neuromodulin [NmWT] |  | 7.9 10^6 M^−1 | 0.52 10^6 M^−1 | Association constant Ka (CaME85A/F142A): 0.46 10^6 M^−1 |
